Experimental data published in ChEMBL document CHEMBL1132241, “Novel multidrug resistance reversal agents” (J Med Chem, 1999).

What was measured:
[1] = tested on: Mus musculus; assay: Percent increase in mean life span when 0.2 mg/kg vincristine was administered ip once daily on days 1-7, in mice infected with leukemia P388/VCR; assay type: functional; parameters: concentration or dose not given beside the values; conditions: route intraperitoneal
Outline: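 CDF1 mice bearing ip P388/VCR (1 × 10^6 cells) received 0.2 mg/kg vincristine ip once daily on days 1–7. Mean survival to 30 days was expressed as % increase in life span relative to placebo control.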

[2] = tested on: Mus musculus; assay: Percent increase in mean life span in mice infected with leukemia P388/VCR, at 12.5 mg/Kg dose; assay type: functional
Outline: (§1)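 CDF1 mice (groups of 10–15) were implanted ip with 1 × 10^6 P388/VCR cells. Agent plus 0.2 mg/kg vincristine were given together ip once daily on days 1–7, starting 1 day post-implant, in cremophor/ethanol or propylene glycol/ethanol vehicle. Survival was recorded to 30 days. Result is the % increase in mean life span versus placebo control.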

[3] = tested on: S1B1-20; assay: In vitro concentration required to inhibit tumor activity on subclone of human colon carcinoma cells (S1-B1-20) resistant to bisantrene; assay type: functional, cell-based
Outline: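 S1-B1-20 cells (S1 clone of LS 174 T, selected in bisantrene over 12–16 weeks) plated at 20 000 cells/well with or without 20 μM bisantrene, plus test agent 0.1–80 μM from DMSO stock (final DMSO ≤0.1%). 3 days, 37 °C, 7% CO2. Survival by sulforhodamine B at 540 nm. IC50 from best-fit curve of difference score (survival alone minus survival with bisantrene) at 50; 2–4 sets of measurements.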

[4] = (§2) In vitro concentration at which 50% of human colon carcinoma cells (S1-B1-20) resistant to bisantrene have survived; assay type: ADME, cell-based, S1B1-20; conditions: S1-B1-20 human colon carcinoma cells resistant to bisantrene, read-out: LD50 (the source's name)
Outline: (§3)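 S1-B1-20 cells (LS 174 T-derived S1 clone selected in bisantrene over 12–16 weeks), trypsinized, 20 000 cells/well. Test agent alone in DMSO (≤0.1% final), 0.1–80 µM, 3 days at 37 °C, 7% CO2. Survival by sulforhodamine B read at 540 nm versus untreated cells. Two to four measurement sets were made, and the value is the concentration giving 50% survival from a best-fit curve.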

[5] = Partition coefficient (logP); assay type: physicochemical; conditions: octanol/water
[6] = tested on: Mus musculus; assay: Percent increase in mean life span relative to treatment with an equivalent dose of vincristine alone at 12.5 mg/kg in mice with vincristine-resistantmurine leukemia P388/VCR cells; assay type: functional
Outline: (§4)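 CDF1 mice were implanted ip with 1 × 10^6 P388/VCR cells. Agent and 0.2 mg/kg vincristine were given simultaneously ip once daily, days 1–7. Mean survival over up to 30 days was compared with vincristine alone at an equivalent dose, giving % increase in life span. Student t-test was applied to mean survival time.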

[7] = tested on: Mus musculus; assay: Percent tumor growth inhibition against human epidermoid carcinoma KB/8.5 implanted subcutaneously in mice at 50 mg/kg of compound along with 8 mg/kg (DOX ) was determined; assay type: functional
Outline: (§5)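 Athymic nude mice bearing sc KB/8.5 tumors (8×10^6 cells, colchicine withdrawn for two passages), grouped at 100–300 mg tumor mass, 5–10 mice/group. Doxorubicin 8 mg/kg given once iv; reversal agent or placebo given sc 2 h before and 2 h after. Tumor mass on day 14 used for relative tumor growth versus doxorubicin alone; Student t-test on log RTG.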

[8] = tested on: Mus musculus; assay: Relative tumor growth inhibition against human epidermoid carcinoma KB/8.5 implanted subcutaneously only in mice at 8 mg/kg (DOX); assay type: functional; conditions: route subcutaneous
Outline: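 KB/8.5 cells grown in RPMI 1640 with 5% fetal calf serum plus colchicine (10 ng/mL), which was removed for two passages. 8 × 10^6 cells were then implanted sc in athymic nude mice. At 100-300 mg tumor mass, mice were grouped 5-10/group. Doxorubicin was given as a single iv dose (8 mg/kg). Tumor mass was measured on day 14, and relative growth was compared with saline control.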

[9] = tested on: Mus musculus; assay: Percent increase in mean life span relative to treatment with an equivalent dose of vincristine alone at 25 mg/kg in mice with vincristine-resistantmurine leukemia P388/VCR cells; assay type: functional; outline: as §4
[10] = tested on: Mus musculus; assay: Percent increase in mean life span in mice infected with leukemia P388/VCR, at 25 mg/Kg dose; assay type: functional; outline: as §1
[11] = tested on: Mus musculus; assay: Percent increase in mean life span in mice infected with leukemia P388/VCR, at 6.3 mg/Kg dose; assay type: functional; outline: as §1
[12] = tested on: Mus musculus; assay: Percent increase in mean life span relative to treatment with an equivalent dose of vincristine alone at 6.3 mg/kg in mice with vincristine-resistantmurine leukemia P388/VCR cells; assay type: functional; outline: as §4
[13] = tested on: Mus musculus; assay: Percent increase in mean life span relative to treatment with an equivalent dose of vincristine alone at 50 mg/kg in mice with vincristine-resistantmurine leukemia P388/VCR cells; assay type: functional; outline: as §4
[14] = tested on: Mus musculus; assay: Percent increase in mean life span in mice infected with leukemia P388/VCR, at 100 mg/Kg dose; assay type: functional
Outline: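 CDF1 mice were implanted ip with 1 × 10^6 P388/VCR cells (line passaged in DBA/2 ascites). Agent at 100 mg/kg in Cremophor/ethanol/saline was given ip once daily on days 1–7 without vincristine. Survival was followed to 30 days. Result is the % increase in mean life span versus placebo.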

[15] = tested on: Mus musculus; assay: Percent increase in mean life span in mice infected with leukemia P388/VCR, at 50 mg/Kg dose; assay type: functional; outline: as §1
[16] = tested on: Mus musculus; assay: Percent tumor growth inhibition against human epidermoid carcinoma KB/8.5 implanted subcutaneously in mice at 100 mg/kg of compound along with 8 mg/kg (DOX ) was determined; assay type: functional; outline: as §5
[17] = tested on: Mus musculus; assay: Percent tumor growth inhibition obtained for the combination of DOX(8 mg/kg) together with MDR reversal agent versus DOX (8 mg/kg) alone on day 14 at 100 mg/kg dose(in vivo); assay type: functional; conditions: 336 h, read-out: TGI; outline: as §5
[18] = tested on: S1B1-20; assay: as §2; assay type: ADME, cell-based; conditions: s1b1-20, read-out: LD50 (the source's name); outline: as §3
[19] = tested on: Mus musculus; assay: Percent tumor growth inhibition against human epidermoid carcinoma KB/8.5 implanted subcutaneously in mice at 25 mg/kg of compound along with 8 mg/kg (DOX ) was determined; assay type: functional; outline: as §5

## COc1ccc2c(c1)CCN(CCCCCC(C#N)(Sc1ccc(C)cc1)c1ccc(OC)c(OC)c1)C2 (stereo not given)
[1]
  ILS: 26%
[2]
  ILS at 12.5 mg/kg: 56%
[3]; Homo sapiens, S1B1-20
  IC50: 1.92 µM
[4]
  CC50: 15.7 µM
[5]; read-out: logP
  logP: 6.64
[6]
  ILS at 12.5 mg/kg: 24%

## COc1ccc(C(C#N)(CCCCCCN2CCc3cc(OC)c(OC)cc3C2)Sc2ccc(C)cc2)cc1OC (stereo not given)
[1]
  ILS: 37%
[2]
  ILS at 12.5 mg/kg: 68%
[3]; Homo sapiens, S1B1-20
  IC50: 0.3 µM
[4]
  CC50: 13.5 µM
[5]; read-out: logP
  logP: 6.71
[6]
  ILS at 12.5 mg/kg: 23%

## COc1ccc(C(C#N)(CCCCCCCCCCCN2CCc3cc(OC)c(OC)cc3C2)Sc2ccc(C)cc2)cc1OC (stereo not given)
[7]
  TGI: 61%
[1]
  ILS: 24%
[3]; Homo sapiens, S1B1-20
  IC50: 1.74 µM
[4]
  CC50: 10.8 µM
[8]
  Relative tumor growth: 39
[9]
  ILS at 25 mg/kg: 14%
[10]
  ILS at 25 mg/kg: 42%
[5]
  logP: 9.35

## COc1ccc(C(C#N)(CCCCCCCCN2CCc3cc(OC)c(OC)cc3C2)Sc2ccc(C)cc2)cc1OC (stereo not given)
[1]
  ILS: 24%
[11]
  ILS at 6.3 mg/kg: 34%
[12]
  ILS at 6.3 mg/kg: 8%
[3]; Homo sapiens, S1B1-20
  IC50: 0.36 µM
[4]
  CC50: 11.6 µM
[5]; read-out: logP
  logP: 7.76

## COc1ccc(C(C#N)(CCCN2CCc3cc(OC)c(OC)cc3C2)Sc2ccc(C)cc2)cc1OC (stereo not given)
[7]
  TGI: 63%
[1]
  ILS: 51%
[13]
  ILS at 50 mg/kg: 15%
[3]; Homo sapiens, S1B1-20
  IC50: 0.46 µM
[14]
  ILS at 100 mg/kg: -3%
[4]
  CC50: 24 µM
[8]
  Relative tumor growth: 39
[5]; read-out: logP
  logP: 5.12
[15]
  ILS at 50 mg/kg: 73%

## COc1ccc(C(C#N)(CCCCCN2CCc3cc(OC)c(OC)cc3C2)Sc2ccc(C)cc2)cc1OC (stereo not given)
[7]
  TGI: 59%
[1]
  ILS: 37%
[2]
  ILS at 12.5 mg/kg: 83%
[3]; Homo sapiens, S1B1-20
  IC50: 0.37 µM
[14]
  ILS at 100 mg/kg: -4%
[4]
  CC50: 13.6 µM
[8]
  Relative tumor growth: 69
[5]; read-out: logP
  logP: 6.18
[6]
  ILS at 12.5 mg/kg: 33%

## COC(=O)C(CCCN1CCc2cc(OC)c(OC)cc2C1)(Sc1ccc(C)cc1)c1ccc(OC)c(OC)c1 (stereo not given)
[1]
  ILS: 13%
[13]
  ILS at 50 mg/kg: 11%
[3]; Homo sapiens, S1B1-20
  IC50: 1.47 µM
[4]
  CC50: 32.8 µM
[5]; read-out: logP
  logP: 5.54
[15]
  ILS at 50 mg/kg: 25%

## COc1cc2c(cc1OC)CN(CCCCCCC(Sc1ccccc1)c1ccccc1)CC2 (stereo not given)
[1]
  ILS: 15%
[16]
  TGI: 65%
[3]; Homo sapiens, S1B1-20
  IC50: 3.82 µM
[4]
  CC50: 24.6 µM
[8]
  Relative tumor growth: 59
[9]
  ILS at 25 mg/kg: 46%
[10]
  ILS at 25 mg/kg: 68%
[5]; read-out: logP
  logP: 7.99

## COc1ccc(C(C#N)(CCCCCN2CCc3cc(OC)c(OCCCl)cc3C2)Sc2ccc(C)cc2)cc1OC (stereo not given)
[3]; Homo sapiens, S1B1-20
  IC50: 0.37 µM
[17]
  inhibition in vivo at 100 mg/kg: 64%
[4]
  CC50: 16.8 µM
[8]
  Relative tumor growth: 75
[5]; read-out: logP
  logP: 6.77

## COc1ccc(C(CCCCCN2CCc3cc(OC)c(OC)cc3C2)Sc2ccc(C)cc2)cc1OC (stereo not given)
[1]
  ILS: 21%
[11]
  ILS at 6.3 mg/kg: 37%
[12]
  ILS at 6.3 mg/kg: 13%
[16]
  TGI: 68%
[3]; Homo sapiens, S1B1-20
  IC50: 0.33 µM
[4]
  CC50: 16.9 µM
[8]
  Relative tumor growth: 58
[5]; read-out: logP
  logP: 7.42

## COc1ccc(C(C#N)(CCN2CCc3cc(OC)c(OC)cc3C2)Sc2ccc(C)cc2)cc1OC (stereo not given)
[1]
  ILS: 67%
[2]
  ILS at 12.5 mg/kg: 89%
[3]; Homo sapiens, S1B1-20
  IC50: 2.3 µM
[4]
  CC50: 33.7 µM
[5]; read-out: logP
  logP: 4.59
[6]
  ILS at 12.5 mg/kg: 13%

## COc1ccc(C(C#N)(CCCCCN2Cc3cc(OC)c(OC)cc3C2)Sc2ccc(C)cc2)cc1OC (stereo in doubt; 28a)
[7]
  TGI: 65%
[1]
  ILS: 15%
[3]; s1b1-20
  IC50: 0.81 µM
[18]
  CC50: 22.8 µM
[8]
  Relative tumor growth: 67
[9]
  ILS at 25 mg/kg: 41%
[10]
  ILS at 25 mg/kg: 63%
[5]; read-out: logP
  logP: 5.55

## COc1ccc(C(C#N)(CCCCCN2Cc3cc(OC)c(OC)cc3C2)SC2CCCCC2)cc1OC (stereo in doubt; 28c)
[3]; s1b1-20
  IC50: 0.35 µM
[18]
  CC50: 15 µM

## COc1ccc(C(C#N)(CCCCCN2CCc3cc(OC)c(OCCn4ccnc4)cc3C2)Sc2ccc(C)cc2)cc1OC (stereo in doubt; 39a)
[1]
  ILS: 15%
[13]
  ILS at 50 mg/kg: 48%
[3]; s1b1-20
  IC50: 0.69 µM
[18]
  CC50: 14.7 µM
[8]
  Relative tumor growth: 67
[15]
  ILS at 50 mg/kg: 71%
[19]
  TGI: 46%

## COc1ccc(C(C#N)(CCCCCN2Cc3cc(OC)c(OC)cc3C2)Sc2ccc(C)cc2)cc1OC (stereo in doubt; 44)
[3]; s1b1-20
  IC50: 0.26 µM
[18]
  CC50: 11.4 µM

## COc1cc2c(cc1OC)CN(CCCCCCC(Sc1ccc(C)cc1)c1ccc(OC)c(OCCn3ccnc3)c1)CC2 (stereo in doubt; 47)
[16]
  TGI: 56%
[3]; s1b1-20
  IC50: 0.29 µM
[18]
  CC50: 5.64 µM
[8]; 8 mg/kg
  Relative tumor growth: 80
